# Published values gathered from unrelated publications.
# Compare with care: the assays were run in different laboratories.
# Target: Rhodopsin kinase GRK7 (GRK7, Homo sapiens, UniProt Q8WTQ7)
# Residues used in one study (Q8WTQ7 1-553): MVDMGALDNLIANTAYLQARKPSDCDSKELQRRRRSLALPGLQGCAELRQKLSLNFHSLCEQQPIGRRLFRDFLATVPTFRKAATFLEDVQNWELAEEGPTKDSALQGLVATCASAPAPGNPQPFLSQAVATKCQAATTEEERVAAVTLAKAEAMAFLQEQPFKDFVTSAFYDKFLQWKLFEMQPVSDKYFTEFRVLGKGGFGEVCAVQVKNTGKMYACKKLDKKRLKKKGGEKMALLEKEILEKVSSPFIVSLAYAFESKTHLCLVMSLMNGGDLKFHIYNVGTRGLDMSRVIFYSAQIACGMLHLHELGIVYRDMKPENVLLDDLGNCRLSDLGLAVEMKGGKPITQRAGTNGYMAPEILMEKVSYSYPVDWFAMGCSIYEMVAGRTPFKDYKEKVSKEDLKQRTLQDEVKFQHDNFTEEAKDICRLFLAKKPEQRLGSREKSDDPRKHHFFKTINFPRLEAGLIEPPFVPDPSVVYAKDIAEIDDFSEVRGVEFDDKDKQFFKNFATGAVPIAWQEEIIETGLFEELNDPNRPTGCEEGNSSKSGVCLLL
SMILES,observed,method,tested at,remaining binding [%]
F[C@@H]1CCN(c2nccc(-c3cnn4ncccc34)n2)C1,binding,,1 µM,100
O=S(=O)(NC1CCC(c2cc(F)ccc2F)(S(=O)(=O)c2ccc(Cl)cc2)CC1)C(F)(F)F (stereo not shown),cell-free assay,competition with immobilised ligand,1 µM,100
COc1ncc2cc3ccccc3nc2c1C#N,cell-free assay,competition with immobilised ligand,5 µM,100
O=C(Nc1ccc(Oc2ccc(F)cc2)cc1)N1CCc2ncccc2[C@H]1c1ccc(F)cc1,cell-free assay,competition with immobilised ligand,1 µM,100
Cc1cnn2ncc(-c3ccnc(N(C)C)n3)c2c1,binding,,1 µM,84
C[C@H](c1ccc(F)cc1)N(Cc1cccc(C(=O)O)c1)C(=O)c1cnc2ccccc2c1,cell-free assay,competition with immobilised ligand,1 µM,100
CN(C)c1nccc(-c2cnn3ncccc23)n1,binding,,1 µM,100
O=C(Nc1cccnn1)N1CC(C/C=C/c2cncc(Oc3ccc(C(F)(F)F)cn3)n2)C1,cell-free assay,competition with immobilised ligand,1 µM,85
CN(CCCC(F)(F)F)c1nccc(-c2cnn3ncccc23)n1,binding,,1 µM,93
O=C(Nc1c[nH]nc1C(=O)NC1CCNCC1)c1cc(F)cc(F)c1,binding,competition with immobilised ligand,1 µM,84
COc1cnc(Nc2cccc(S(N)(=O)=O)c2)nc1N1CCN(c2ccccc2)C(=O)C1,binding,competition with immobilised ligand,1 µM,61
FC(F)(F)Oc1cccc(-c2cnc3ccc(-c4ccncc4)nn23)c1,cell-free assay,competition with immobilised ligand,5 µM,24
O=C(c1ccc(Nc2ncc(Cl)c(-c3cc4ccccc4s3)n2)cc1)N1CCC(N2CCCC2)CC1,binding,competition with immobilised ligand,1 µM,56
C=CC(=O)N1CCC(C(=O)NCC(=O)N2CCN(c3nc(-c4cnc(N)nc4C(F)F)nc(N4CCOCC4)n3)CC2)CC1,binding,competition with immobilised ligand,1 µM,87
CN(C)c1ncc(F)c(-c2cnn3ncccc23)n1,binding,,1 µM,100
CCC(=O)N[C@@H]1CC[C@H](C(=O)N(C)c2ccc(-c3nc4ccccc4o3)cc2)C1,cell-free assay,competition with immobilised ligand,1 µM,93
CN(C)c1nccc(-c2cnc3ncccn23)n1,binding,,1 µM,41
O=C(c1ccc(Nc2nccc(-c3cc4ccccc4s3)n2)cc1)N1CCC(N2CCCC2)CC1,binding,competition with immobilised ligand,1 µM,79
N[C@@H]1CCN(c2nccc(-c3cnn4ncccc34)n2)C1,binding,,1 µM,100
O=C(NCCCN1CCOCC1)c1ccc(Nc2nccc(-c3cc4ccccc4s3)n2)cc1,binding,competition with immobilised ligand,1 µM,100
COc1cc(-c2cn(C3CCc4ccccc4N(CC(F)(F)F)C3=O)nn2)ccc1-n1ccc(C)n1 (stereo not shown),cell-free assay,competition with immobilised ligand,1 µM,87
CCN1CCN(Cc2ccc(C(=O)Nc3ccc(C)c(Oc4ccc5c(c4)CC(=O)N5)c3)cc2C(F)(F)F)CC1,binding,competition with immobilised ligand,1 µM,100
